{"data": "Measurements pooled from the literature", "target": "Calcium/calmodulin-dependent protein kinase kinase 2 (CAMKK2, Homo sapiens, UniProt Q96RR4)"}
{"SMILES": "C#Cc1cc(-c2cc(Nc3nc(N[C@@H](C)c4ccc(F)cn4)ncc3Cl)n[nH]2)ccc1C=O", "effect on": "enzyme activity", "action": "inhibitor", "concentration": "0.2 µM", "endpoint": "inhibition", "value": "57.9%"}
{"SMILES": "CCCCC(=O)Nc1ccc(-c2ccc3ncn(CCC)c(=O)c3c2)cn1", "effect on": "binding", "technique": "competition with immobilised ligand", "concentration": "0.5 µM", "endpoint": "remaining binding", "value": "100%"}
{"SMILES": "C=CC(=O)N1CCC[C@@H](n2nc(-c3ccc(Oc4ccccc4)cc3)c3c(N)ncnc32)C1", "effect on": "enzyme activity", "action": "inhibitor", "concentration": "1 µM", "endpoint": "inhibition", "value": "4%"}
{"SMILES": "COc1ccc2[nH]c3c4[nH]c5ccc(OC)cc5c4c4c(c3c2c1)C(=O)NC4=O", "effect on": "binding", "concentration": "1 µM", "endpoint": "remaining binding", "value": "74%"}
{"SMILES": "C=CC(=O)N1CCC([C@@H]2CCNc3c(C(N)=O)c(-c4ccc(Oc5ccccc5)cc4)nn32)CC1", "effect on": "enzyme activity", "action": "inhibitor", "concentration": "1 µM", "endpoint": "inhibition", "value": "12%"}
{"SMILES": "C1=C/COCc2cc(ccc2OCCN2CCCC2)Nc2nccc(n2)-c2cccc(c2)COC/1", "effect on": "binding", "concentration": "0.1 µM", "endpoint": "remaining binding", "value": "68%"}
{"SMILES": "Cc1ccc(NC(=O)c2ccnc(C(F)(F)F)c2)cc1-c1cc(OCCO)nc(N2CCOCC2)c1", "effect on": "binding", "concentration": "1 µM", "endpoint": "remaining binding", "value": "98%"}
{"SMILES": "Cc1cc(O)c(-c2ccc([C@@H](C)CN(C)C)cc2)c2c1[nH]c(=O)c1sccc12", "effect on": "enzyme activity", "action": "inhibitor", "concentration": "0.1 µM", "endpoint": "inhibition", "value": "6.79%"}
